This is one part of a sample in which hits are shown more often than they occur.
Insulin prom act: TRM-6 insulin promoter activation; activation, % at 2 µM; TRM-6 cells, insulin promoter eGFP reporter, imaging; plate-scaled: unstimulated 0, stimulated control 100; 0.81% of 130,000 active; AID 1296;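 active = activation at 2 µM above a set limit, confirmed on inspection of the cell images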;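 also: share of cells whose green reporter signal exceeds an intensity cutoff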
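Test system: human fetal islet-derived TRM-6 cells with tamoxifen-inducible insulin promoter–eGFP reporter; schedule: overnight tamoxifen, then two-day compound incubation at 37 °C; measured by: high-content imaging of fixed cells with Hoechst nuclear stain; evaluation: percent cells above green-intensity threshold, converted to percent activation versus plate controls; control set: stimulated and unstimulated wells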
Starred values were filed as active, the others as inactive.

SMILES | Insulin prom act
Cc1c2ccncc2c(C)c2c1[nH]c1ccccc12 | 354.5*
N#Cc1c(/N=C/c2ccc(O)cc2O)sc2c1C1CCN2CC1 | -7.7
c1ccc2c(CNC3CCCCCC3)c[nH]c2c1 | -4.2
CN(CCCCC(=O)/C=N/O)Cc1ccccc1 (tested in a mixture with another compound) | 3.7
CCOC(=O)CCN=Cc1c(O)n(-c2ccc(Br)cc2)c(=O)[nH]c1=O | 9.1
Cc1ccc2c(c1)CC1(CN2C)C(=O)NC(=O)N(c2ccc(C)c(C)c2)C1=O (stereo not drawn) | 2.9
O=c1cc(C(F)(F)F)c2cc3c4c(c2o1)CCCN4CCC3 | 164.4*
COc1ccc(C(=O)C(C)(C)NO)cc1 | 468.8*
Cc1nn(-c2ccccc2)c2c1C(c1ccc3c(c1)OCO3)SCC(=O)N2 (stereo not drawn) | -79.3
COc1cc(OC)c2c(c1)OCC1CON(C)C21 (stereo not drawn) | -7.7
CCOP(=O)(OCC)C(NC(=O)C(Cl)Cl)C(Cl)(Cl)Cl (stereo not drawn) | 8.3
O=P(C(c1ccc2c(c1)OCO2)N1CCOCC1)(N1CCOCC1)N1CCOCC1 (stereo not drawn) | 0.0
CSc1ncc(/C=C2/C(=O)NC(=O)N(c3ccc(Cl)cc3)C2=O)cn1 | 260.0*
CC(C)NC(=O)c1ccc(N2CC3CC(C2)c2cccc(=O)n2C3)c([N+](=O)[O-])c1 (stereo not drawn) | 0.0
Cc1cc(C(=O)CS(=O)(=O)c2ccccc2)cc(C)c1OC(=O)N(C)C | 0.0
Cc1ccc(-c2ccc(=O)n(CCC(=O)N3CCC4(CC3)OCCO4)n2)cc1 | 0.0
Cc1noc(C)c1C(=O)N1CCC2(CC1)OCCO2 | -7.9
COc1ccc(C(=O)C(Cc2ccccc2)N(C)C)cc1 (stereo not drawn) | 3.7
O=C1NC(=O)N(c2ccc(Br)cc2)C(=O)/C1=C/c1ccsc1 | 0.0
O=c1c2ccccc2nc(/C=C/c2ccc([N+](=O)[O-])o2)n1-c1ccc(O)cc1 | 525.0*
Cc1ccc(C(=O)Nc2ccc(-n3ccnc3P(=O)(O)c3ccccc3)cc2)cc1 | 0.0
Cc1cccc(-n2c(O)c(C=NCc3cccnc3)c(=O)[nH]c2=O)c1C | 0.0
Cc1cc2c(C(C)C)c(O)c(O)c(C=O)c2c(O)c1-c1c(C)cc2c(C(C)C)c(O)c(O)c(C=O)c2c1O | -61.9
O=C(CCCOc1ccc(Cl)cc1Cl)N1CCC2(CC1)OCCO2 | 170.8
C=CCn1c(O)c(C(C)=NCCc2ccccc2)c(=O)[nH]c1=O | 0.0
SMILES | Insulin prom act
CC(C)(C)P(=O)(c1ccncc1)N1CCCC1 (stereo not drawn) | 0.0
CC(=NCCCN1CCOCC1)c1c(O)[nH]c(=O)[nH]c1=O | 0.0
Cc1cc(C(=O)N2CCC3(CC2)OCCO3)cs1 | -3.7
CCOP(=O)(OCC)C(NC(=O)CN1C(=O)c2ccccc2S1(=O)=O)C(Cl)(Cl)Cl (stereo not drawn) | -8.3
C(#CCN1CCOCC1)COCC#Cc1ccccc1 | 79.0*
CCOc1ccc(-n2c(-c3ccoc3)nc3ccccc3c2=O)cc1 | 4.3
CC(=O)C1=C(C)OC(N)=C(C(=O)OC(C)C)C12C(=O)Nc1ccccc12 (stereo not drawn) | -100.0
Cc1ccc2cccc(OC(=O)N(C)c3ccccc3)c2n1 | -3.8
CCCCn1c(O)c(C(CC)=NCc2ccc(F)cc2)c(=O)[nH]c1=O | -83.3
CN(C)C(=S)SSC(=S)N(C)C | -100.0
C=CCn1c(O)c(C(CC)=NCCc2ccccc2)c(=O)[nH]c1=O | 550.0*
Cc1nn(Cc2ccccc2)c(Cl)c1C(=O)OCC(=O)Nc1cccc2ccccc12 | 128.1
COc1ccc(O)c(C(C)(C)C)c1 | -6.7
O=C(CNC1CCCCC1)N1CCC2(CC1)OCCO2 | 658.3*
CCN1CC2([N+](=O)[O-])CC=C(Cl)C([N+](=O)[O-])(C1)C2 (stereo not drawn) | 0.0
COc1ccc(/C=C2/C(=O)NC(=O)N(c3ccc(C)c(C)c3)C2=O)cc1CN1C(=O)c2ccccc2C1=O | 2.0
CN(C)CP(=O)(O)CN(C)C=O | 9.1
CCC1(CC)C(=O)NC(=Nc2cccc(C(F)(F)F)c2)NC1=O | -3.3
CC1CCCN(C(=O)c2ccc(N3CC4CC(C3)c3cccc(=O)n3C4)c([N+](=O)[O-])c2)C1 (stereo not drawn) | -9.4
O=C(c1ccc2c(c1)ncn2-c1ccc(F)cc1F)N1CCC2(CC1)OCCO2 | 485.7*

Compound activity as filed in PubChem.
